Test results reported in ChEMBL document CHEMBL4118021, “Studies of TAK1-centered polypharmacology with novel covalent TAK1 inhibitors” (Bioorg Med Chem, 2017).
One block for each compound: values may come before it. Activity calls are given as the source filed them. No cut-off for these calls is given here.

Experiments:
[1] = molecular target: Inhibitor of nuclear factor kappa-B kinase subunit epsilon (Homo sapiens) (UniProt Q14164); assay: Inhibition of IKKe in human SKCO1 cells at 1 uM after 4 hrs using biotin labeled DIKPGNIMR probe by mass-spectrometric analysis relative to control; format: cell-based
Chain of Inhibitor of nuclear factor kappa-B kinase subunit epsilon (Homo sapiens) (Q14164 whole entry, the tested form may be a part): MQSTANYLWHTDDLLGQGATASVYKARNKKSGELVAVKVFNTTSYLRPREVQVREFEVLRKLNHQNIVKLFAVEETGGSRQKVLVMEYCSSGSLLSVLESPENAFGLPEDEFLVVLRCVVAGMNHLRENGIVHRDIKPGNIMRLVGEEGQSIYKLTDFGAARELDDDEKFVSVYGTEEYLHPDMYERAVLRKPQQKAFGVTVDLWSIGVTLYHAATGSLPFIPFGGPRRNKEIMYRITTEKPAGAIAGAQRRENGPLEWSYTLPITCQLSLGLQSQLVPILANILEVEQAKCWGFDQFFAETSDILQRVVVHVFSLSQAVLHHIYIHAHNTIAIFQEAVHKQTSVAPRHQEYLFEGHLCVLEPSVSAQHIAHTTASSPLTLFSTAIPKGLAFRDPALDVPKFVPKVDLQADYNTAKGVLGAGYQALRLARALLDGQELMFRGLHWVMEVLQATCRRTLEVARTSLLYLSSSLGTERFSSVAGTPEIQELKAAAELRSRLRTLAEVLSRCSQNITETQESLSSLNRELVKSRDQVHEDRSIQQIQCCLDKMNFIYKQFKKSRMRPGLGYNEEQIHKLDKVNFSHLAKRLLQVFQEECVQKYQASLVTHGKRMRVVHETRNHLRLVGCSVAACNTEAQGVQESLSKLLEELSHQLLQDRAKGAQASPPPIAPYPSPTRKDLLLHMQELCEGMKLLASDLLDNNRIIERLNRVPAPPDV

[2] = molecular target: T1, Dual specificity mitogen-activated protein kinase kinase 3 (Homo sapiens) (UniProt P46734); assay: Inhibition of full length human MEK3 (1 to 318 residues) expressed in mammalian expression system assessed as enzyme activity at 10 uM by KINOMEScan assay relative to control; parameters: scale not given: the % may be the effect or the level left
T1 sequence (whole entry): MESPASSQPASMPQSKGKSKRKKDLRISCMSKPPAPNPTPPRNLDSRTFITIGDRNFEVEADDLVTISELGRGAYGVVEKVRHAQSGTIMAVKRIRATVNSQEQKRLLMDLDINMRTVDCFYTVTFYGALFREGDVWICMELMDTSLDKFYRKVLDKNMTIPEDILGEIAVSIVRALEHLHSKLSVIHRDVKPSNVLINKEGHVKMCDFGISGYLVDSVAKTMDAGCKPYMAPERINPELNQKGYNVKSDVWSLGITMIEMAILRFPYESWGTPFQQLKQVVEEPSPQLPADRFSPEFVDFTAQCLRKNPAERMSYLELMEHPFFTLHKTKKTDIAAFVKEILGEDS
Outline: (§1)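 In vitro ATP-site competition binding assay (KinomeScan) across a panel of 456 kinases. Compound was tested at 1 and 10 μM. The read-out is the binding inhibition score relative to control.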

[3] = molecular target: Activin receptor type-1 (Homo sapiens) (UniProt Q04771); assay: Inhibition of human ACVR1 (188 to 509 residues) expressed in bacterial expression system assessed as enzyme activity at 1 uM by KINOMEScan assay relative to control; parameters: scale not given: the % may be the effect or the level left; outline: as §1
[4] = molecular target: Platelet-derived growth factor receptor beta (Homo sapiens) (UniProt P09619); assay: Inhibition of human PDGFRB (582 to 1009 residues) expressed in bacterial expression system assessed as enzyme activity at 10 uM by KINOMEScan assay relative to control; parameters: scale not given: the % may be the effect or the level left
Outline: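 In vitro ATP-site competition binding assay across a panel of 456 kinases, with compound tested at 1 and 10 μM.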

[5] = molecular target: Actin-related protein 2/3 complex subunit 2 (Homo sapiens) (UniProt O15144); assay: Binding affinity to ARPC2 in human NCI-H358 cells at 1 uM by mass spectrometry based pull down assay; format: cell-based
NCI-H358 = assay: Binding affinity to XRCC5 in human NCI-H358 cells at 1 uM by mass spectrometry based pull down assay; format: cell-based
[6] = molecular target: 80S Ribosome (Homo sapiens) (UniProt P08865+P42677+P62753+P15880+P23396+P61247+P62701+P22090+P46782+P62081+P62241+P46781+P46783+P62280+P25398+P62277+P62263+P62841+P62244+P62249+P08708+P62269+P39019+P60866+P63220+P62266+P62847+P62851+P62854+P62979+P62857+P62273+P62861+P39023+P36578+P46777+Q02878+P18124+P62424+P62917+P32969+P27635+P62906+P62913+P30050+P26373+P40429+P50914+P61313+P18621+Q07020+Q02543+P84098+P46778+P35268+P62829+P62750+P83731+P61254+P61353+P46776+P46779+P47914+P62888+P62899+P62910+P49207+P42766+P18077+Q9Y3U8+P83881+P61927+P61513+P63173+P62891+P62945+P05388+P05386); assay: Binding affinity to RPS26 in human NCI-H23 cells at 1 uM by mass spectrometry based pull down assay; format: cell-based
[7] = molecular target: Glyoxylate reductase/hydroxypyruvate reductase (Homo sapiens) (UniProt Q9UBQ7); assay: Binding affinity to GRHPR in human NCI-H23 cells at 1 uM by mass spectrometry based pull down assay; format: cell-based
Chain of Glyoxylate reductase/hydroxypyruvate reductase (Homo sapiens) (Q9UBQ7 whole entry): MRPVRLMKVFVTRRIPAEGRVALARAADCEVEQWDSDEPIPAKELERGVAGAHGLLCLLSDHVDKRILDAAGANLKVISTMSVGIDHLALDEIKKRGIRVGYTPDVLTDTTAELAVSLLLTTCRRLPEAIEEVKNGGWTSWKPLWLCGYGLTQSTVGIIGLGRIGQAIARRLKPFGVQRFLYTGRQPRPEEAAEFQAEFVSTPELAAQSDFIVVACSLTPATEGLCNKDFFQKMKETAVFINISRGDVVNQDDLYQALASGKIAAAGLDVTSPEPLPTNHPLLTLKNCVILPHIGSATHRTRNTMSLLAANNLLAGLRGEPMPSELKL

[8] = molecular target: MAP kinase-activated protein kinase 5 (Homo sapiens) (UniProt Q8IW41); assay: Binding affinity to MAPKAPK5 in human NCI-H358 cells at 1 uM by mass spectrometry based pull down assay; format: cell-based
[9] = molecular target: Fructose-2,6-bisphosphatase TIGAR (Homo sapiens) (UniProt Q9NQ88); assay: Binding affinity to TIGAR in human NCI-H23 cells at 1 uM by mass spectrometry based pull down assay; format: cell-based
Chain of Fructose-2,6-bisphosphatase TIGAR (Homo sapiens) (Q9NQ88 whole entry): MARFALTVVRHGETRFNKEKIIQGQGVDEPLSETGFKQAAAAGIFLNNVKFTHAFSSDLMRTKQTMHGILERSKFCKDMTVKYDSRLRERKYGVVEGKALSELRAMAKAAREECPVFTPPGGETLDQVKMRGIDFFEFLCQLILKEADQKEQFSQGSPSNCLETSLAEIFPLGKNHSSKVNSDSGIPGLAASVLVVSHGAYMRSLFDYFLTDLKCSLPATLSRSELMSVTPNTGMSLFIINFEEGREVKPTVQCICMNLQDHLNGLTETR

[10] = molecular target: Opioid growth factor receptor (Homo sapiens) (UniProt Q9NZT2); assay: Binding affinity to OGFR in human NCI-H358 cells at 1 uM by mass spectrometry based pull down assay; format: cell-based
Chain of Opioid growth factor receptor (Homo sapiens) (Q9NZT2 whole entry): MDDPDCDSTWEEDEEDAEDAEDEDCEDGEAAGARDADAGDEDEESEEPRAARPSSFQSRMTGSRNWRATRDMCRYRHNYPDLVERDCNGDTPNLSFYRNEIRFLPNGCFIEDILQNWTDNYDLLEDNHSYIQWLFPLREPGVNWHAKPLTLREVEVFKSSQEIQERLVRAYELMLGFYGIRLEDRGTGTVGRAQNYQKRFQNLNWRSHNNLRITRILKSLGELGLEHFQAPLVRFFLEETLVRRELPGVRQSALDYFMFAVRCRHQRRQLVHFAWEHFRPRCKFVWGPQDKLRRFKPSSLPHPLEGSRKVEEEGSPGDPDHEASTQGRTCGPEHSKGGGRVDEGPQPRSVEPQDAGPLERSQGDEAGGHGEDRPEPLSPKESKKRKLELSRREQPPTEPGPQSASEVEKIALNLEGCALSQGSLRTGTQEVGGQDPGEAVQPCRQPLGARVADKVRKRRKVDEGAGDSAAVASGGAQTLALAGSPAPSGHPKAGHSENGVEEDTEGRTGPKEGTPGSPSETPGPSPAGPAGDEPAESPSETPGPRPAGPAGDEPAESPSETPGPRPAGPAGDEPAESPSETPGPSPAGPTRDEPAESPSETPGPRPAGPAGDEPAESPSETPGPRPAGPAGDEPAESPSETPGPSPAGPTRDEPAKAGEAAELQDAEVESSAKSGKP

[11] = molecular target: GTP-binding protein Rheb (Homo sapiens) (UniProt Q15382); assay: Binding affinity to RHEB in human NCI-H358 cells at 1 uM by mass spectrometry based pull down assay; format: cell-based
Chain of GTP-binding protein Rheb (Homo sapiens) (Q15382 whole entry): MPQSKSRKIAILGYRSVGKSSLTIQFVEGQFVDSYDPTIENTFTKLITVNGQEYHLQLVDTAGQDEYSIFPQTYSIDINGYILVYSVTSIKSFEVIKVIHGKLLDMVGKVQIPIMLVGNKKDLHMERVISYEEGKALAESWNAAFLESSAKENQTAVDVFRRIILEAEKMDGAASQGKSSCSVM

Agrin (Homo sapiens) = Agrin (Homo sapiens) (UniProt O00468); assay: Binding affinity to AGRN in human NCI-H358 cells at 1 uM by mass spectrometry based pull down assay; format: cell-based
Chain of Agrin (Homo sapiens) (O00468 whole entry): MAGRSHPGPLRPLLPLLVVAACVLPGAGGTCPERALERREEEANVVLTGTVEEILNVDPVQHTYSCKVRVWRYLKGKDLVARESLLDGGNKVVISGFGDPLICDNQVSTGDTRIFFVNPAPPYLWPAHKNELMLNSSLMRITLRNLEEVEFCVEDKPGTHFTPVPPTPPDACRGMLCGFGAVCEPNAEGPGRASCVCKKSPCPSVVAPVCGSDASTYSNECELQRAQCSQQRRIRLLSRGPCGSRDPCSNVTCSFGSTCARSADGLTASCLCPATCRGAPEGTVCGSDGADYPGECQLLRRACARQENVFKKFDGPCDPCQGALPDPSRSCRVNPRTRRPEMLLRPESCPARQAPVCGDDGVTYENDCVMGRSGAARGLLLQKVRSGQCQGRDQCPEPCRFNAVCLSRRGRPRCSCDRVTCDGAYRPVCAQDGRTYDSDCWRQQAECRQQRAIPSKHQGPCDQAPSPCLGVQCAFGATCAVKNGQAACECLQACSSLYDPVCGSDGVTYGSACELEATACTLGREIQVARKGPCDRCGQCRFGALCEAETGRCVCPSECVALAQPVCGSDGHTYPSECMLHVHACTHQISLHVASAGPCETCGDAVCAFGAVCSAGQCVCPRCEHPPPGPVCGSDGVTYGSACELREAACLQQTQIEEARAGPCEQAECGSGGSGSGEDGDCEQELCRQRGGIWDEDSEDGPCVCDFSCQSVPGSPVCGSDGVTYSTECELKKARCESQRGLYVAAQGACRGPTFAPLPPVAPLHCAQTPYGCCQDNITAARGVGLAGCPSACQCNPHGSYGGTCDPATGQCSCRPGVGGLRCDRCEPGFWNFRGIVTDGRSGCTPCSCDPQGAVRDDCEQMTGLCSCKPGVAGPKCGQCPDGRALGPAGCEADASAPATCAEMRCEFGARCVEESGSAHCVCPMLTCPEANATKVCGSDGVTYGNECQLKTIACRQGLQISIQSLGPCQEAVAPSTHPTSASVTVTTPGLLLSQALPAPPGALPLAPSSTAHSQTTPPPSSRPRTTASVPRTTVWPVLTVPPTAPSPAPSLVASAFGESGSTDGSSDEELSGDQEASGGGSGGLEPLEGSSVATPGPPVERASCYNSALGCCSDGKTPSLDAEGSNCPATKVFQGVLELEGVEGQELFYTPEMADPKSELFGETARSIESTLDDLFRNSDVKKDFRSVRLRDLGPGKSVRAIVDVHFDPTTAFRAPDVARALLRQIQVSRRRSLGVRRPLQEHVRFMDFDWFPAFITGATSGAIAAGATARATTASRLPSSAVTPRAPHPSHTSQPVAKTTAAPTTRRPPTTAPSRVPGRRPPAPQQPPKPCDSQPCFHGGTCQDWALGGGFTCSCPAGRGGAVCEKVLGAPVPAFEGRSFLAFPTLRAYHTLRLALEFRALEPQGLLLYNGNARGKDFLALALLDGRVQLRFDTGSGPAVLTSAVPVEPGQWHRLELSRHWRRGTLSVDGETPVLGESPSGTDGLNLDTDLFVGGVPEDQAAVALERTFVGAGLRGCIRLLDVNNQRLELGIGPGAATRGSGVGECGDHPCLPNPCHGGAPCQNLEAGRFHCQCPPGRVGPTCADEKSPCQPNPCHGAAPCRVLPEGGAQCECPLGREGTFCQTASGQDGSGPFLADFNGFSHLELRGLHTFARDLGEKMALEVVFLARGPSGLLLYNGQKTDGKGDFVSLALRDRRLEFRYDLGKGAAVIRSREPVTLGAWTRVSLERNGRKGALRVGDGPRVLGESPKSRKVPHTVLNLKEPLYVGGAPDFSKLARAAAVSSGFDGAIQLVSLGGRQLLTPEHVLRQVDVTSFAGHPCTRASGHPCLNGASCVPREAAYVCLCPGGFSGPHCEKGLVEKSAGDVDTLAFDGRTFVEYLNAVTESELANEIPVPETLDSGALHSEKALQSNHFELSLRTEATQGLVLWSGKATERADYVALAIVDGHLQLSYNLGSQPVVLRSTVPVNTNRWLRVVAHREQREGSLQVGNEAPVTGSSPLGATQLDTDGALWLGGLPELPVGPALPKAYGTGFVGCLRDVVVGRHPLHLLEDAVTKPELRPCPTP
Outline: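 NCI-H23 or NCI-H358 cells were grown and lysed. Lysates were incubated overnight at 4 °C with 1 μM biotinylated covalent probe or DMSO, then pulled down on streptavidin beads. Proteins were run on polyacrylamide gels and stained with Coomassie. Bands were excised, digested and identified by mass spectrometry.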

[12] = molecular target: Glutamine--fructose-6-phosphate aminotransferase [isomerizing] 1 (Homo sapiens) (UniProt Q06210); assay: Binding affinity to GFPT1 in human NCI-H358 cells at 1 uM by mass spectrometry based pull down assay; format: cell-based
Chain of Glutamine--fructose-6-phosphate aminotransferase [isomerizing] 1 (Homo sapiens) (Q06210 whole entry): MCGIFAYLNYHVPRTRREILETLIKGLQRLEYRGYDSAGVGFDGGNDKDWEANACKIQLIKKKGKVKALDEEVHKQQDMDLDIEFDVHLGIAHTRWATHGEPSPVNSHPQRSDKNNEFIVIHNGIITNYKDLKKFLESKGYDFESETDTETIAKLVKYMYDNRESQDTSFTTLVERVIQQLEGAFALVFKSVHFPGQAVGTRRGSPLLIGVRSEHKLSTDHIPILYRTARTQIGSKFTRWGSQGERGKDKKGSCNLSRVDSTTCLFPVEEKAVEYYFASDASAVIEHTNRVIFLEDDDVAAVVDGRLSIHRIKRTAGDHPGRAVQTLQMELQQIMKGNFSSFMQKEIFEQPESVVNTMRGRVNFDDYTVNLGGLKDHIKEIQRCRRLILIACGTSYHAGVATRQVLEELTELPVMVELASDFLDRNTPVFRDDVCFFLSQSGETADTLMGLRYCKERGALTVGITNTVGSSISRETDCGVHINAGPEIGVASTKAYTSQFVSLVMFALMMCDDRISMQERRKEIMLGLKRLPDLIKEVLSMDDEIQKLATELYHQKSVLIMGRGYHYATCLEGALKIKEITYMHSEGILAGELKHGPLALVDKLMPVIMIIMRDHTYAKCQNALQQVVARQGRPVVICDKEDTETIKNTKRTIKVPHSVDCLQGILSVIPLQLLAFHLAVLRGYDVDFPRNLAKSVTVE

[13] = molecular target: T2, Dual specificity mitogen-activated protein kinase kinase 5 (Homo sapiens) (UniProt Q13163); assay: Binding affinity to MAP2K5 in human NCI-H358 cells at 1 uM by mass spectrometry based pull down assay; format: cell-based
T2 sequence (whole entry): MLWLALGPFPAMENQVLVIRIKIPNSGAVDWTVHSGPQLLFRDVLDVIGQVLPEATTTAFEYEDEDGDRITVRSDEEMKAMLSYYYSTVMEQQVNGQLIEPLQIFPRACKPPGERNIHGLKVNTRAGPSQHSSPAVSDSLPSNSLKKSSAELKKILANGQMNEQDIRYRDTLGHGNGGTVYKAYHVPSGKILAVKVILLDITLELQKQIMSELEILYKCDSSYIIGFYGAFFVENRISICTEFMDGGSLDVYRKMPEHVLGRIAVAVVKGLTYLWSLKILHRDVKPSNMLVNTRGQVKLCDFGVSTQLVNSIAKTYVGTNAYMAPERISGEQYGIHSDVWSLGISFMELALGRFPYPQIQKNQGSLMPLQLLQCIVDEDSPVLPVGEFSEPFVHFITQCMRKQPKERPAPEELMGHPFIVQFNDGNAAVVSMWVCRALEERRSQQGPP

Compound: C=CC(=O)Nc1ccccc1Nc1nc(Nc2ccc(N3CCN(C)CC3)cc2)ncc1Cl
inhibition [1]: 59.3%

Compound: COc1cc(O)c2c(c1)/C=C/C[C@H](O)[C@H](O)C(=O)/C=C\C[C@H](C)OC2=O
Activity [2]: 1.4%
Activity [3]: 21%
Activity [4]: 0.05%

Activity [5]: Active
Activity [6]: Active
Activity [7]: Active
Activity [8]: Active
Activity [9]: Active
Activity [10]: Active
Activity [11]: Active
Activity (Agrin (Homo sapiens)): Active
Activity [12]: Active
Activity [13]: Active
Compound: C=CC(=O)Nc1ccccc1Nc1nc(Nc2ccc(N3CCN(CCOCCOCCOCCNC(=O)CCCC[C@@H]4SC[C@@H]5NC(=O)N[C@@H]54)CC3)cc2)ncc1Cl
Activity (NCI-H358): Active
